# Compound activity from PubChem BioAssay.
# Most compounds without a hit are left out; they make up all but 2.1% or so of the library.
# TDP2 absorb: blocks human TDP2 phosphodiesterase activity; 0.34% of 370,000 active; recombinant TDP2, T5PNP hydrolysis, p-nitrophenol absorbance 415 nm; AID 720702; inhibition, % at 12.8 µM; O95551;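 active = inhibition above the mean of all tested compounds plus 3 SD, set per campaign, cut at about 25% in these data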;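 note: 0% = DMSO with enzyme and 100% = buffer with substrate but no TDP2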
#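 Evaluation: % inhibition relative to enzyme-containing and enzyme-free wells. Material: recombinant human TDP2. Benchmarks: enzyme-free and DMSO wells. Timing: enzyme reaction with compound for 2 h at 37 °C. Compound dosing: 12.8 µM only. Measured by: p-Nitrophenol epi absorbance. Reagent: T5PNP substrate at 5 mM, a TopII-DNA adduct mimic. Replication: single well per compound.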
# PP1 counter: PP1-alpha (human) inhibition in PP5 counter-screen | inhibition, % at 6.7 µM | AID 2235 | 0.9% of 320,000 active | purified PP1alpha, OMFP fluorescence;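 active = inhibition above the mean inhibition of all tested compounds plus 3 SD, computed separately for each screening campaign, cut at about 15% in these data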
# Apaf-1 inh: inhibitors of human Apaf-1 apoptosome; O14727; reconstituted apoptosome caspase-3 activity, DEVD-Rh110 fluorescence; inhibition, % at 20 µM; 0.71% of 330,000 active; AID 489030; active = inhibition of at least 40% at 20 µM;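 note: plate controls were DMSO wells for no effect and DEVD-CHO caspase inhibitor wells for full effect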
# Target sequence (O14727 whole entry, looked up): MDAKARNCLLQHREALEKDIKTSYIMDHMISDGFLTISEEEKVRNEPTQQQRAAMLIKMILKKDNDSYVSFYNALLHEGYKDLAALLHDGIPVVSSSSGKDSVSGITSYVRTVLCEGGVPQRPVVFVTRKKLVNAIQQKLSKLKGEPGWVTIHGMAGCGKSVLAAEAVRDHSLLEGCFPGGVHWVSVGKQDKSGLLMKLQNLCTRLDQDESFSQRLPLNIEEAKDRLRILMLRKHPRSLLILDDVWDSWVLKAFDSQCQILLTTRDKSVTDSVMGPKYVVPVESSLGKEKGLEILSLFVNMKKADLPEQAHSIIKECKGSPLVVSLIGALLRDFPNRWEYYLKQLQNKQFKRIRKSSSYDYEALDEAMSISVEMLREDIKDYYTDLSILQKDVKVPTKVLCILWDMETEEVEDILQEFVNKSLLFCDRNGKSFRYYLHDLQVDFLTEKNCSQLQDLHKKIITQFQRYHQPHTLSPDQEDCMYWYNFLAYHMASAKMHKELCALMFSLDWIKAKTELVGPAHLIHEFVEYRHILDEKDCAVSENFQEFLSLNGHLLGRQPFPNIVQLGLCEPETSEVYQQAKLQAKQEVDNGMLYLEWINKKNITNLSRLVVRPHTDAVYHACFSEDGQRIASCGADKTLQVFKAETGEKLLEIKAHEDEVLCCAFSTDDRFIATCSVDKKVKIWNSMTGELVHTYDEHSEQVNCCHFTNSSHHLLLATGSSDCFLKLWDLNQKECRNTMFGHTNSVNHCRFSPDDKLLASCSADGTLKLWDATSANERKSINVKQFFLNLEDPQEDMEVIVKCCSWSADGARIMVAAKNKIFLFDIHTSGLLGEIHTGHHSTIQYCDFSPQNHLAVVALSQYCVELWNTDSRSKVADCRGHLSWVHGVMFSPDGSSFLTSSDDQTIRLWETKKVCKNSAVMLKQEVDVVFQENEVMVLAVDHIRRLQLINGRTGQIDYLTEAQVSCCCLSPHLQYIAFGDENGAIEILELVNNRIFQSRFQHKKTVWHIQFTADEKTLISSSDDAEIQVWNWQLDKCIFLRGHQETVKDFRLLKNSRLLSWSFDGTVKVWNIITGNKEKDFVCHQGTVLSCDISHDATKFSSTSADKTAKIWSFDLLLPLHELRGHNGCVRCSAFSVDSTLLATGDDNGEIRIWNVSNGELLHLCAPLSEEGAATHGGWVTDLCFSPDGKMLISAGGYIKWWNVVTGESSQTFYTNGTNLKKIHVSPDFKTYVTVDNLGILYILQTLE
#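 System: reconstituted apoptosome with Apaf-1, cytochrome c, caspase-9, procaspase-3, dATP; Signal: Rh110 fluorescence intensity; Schedule: 30 min compound preincubation, 50 min activation, room temperature; Reagent: cytochrome c trigger plus (Z-DEVD)2-Rh110 caspase-3 substrate.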
# GSTO1 inh: GSTO1 inhibition, counter-screen for RBBP9 inhibitors; 1.1% of 300,000 active; AID 1974; inhibition, % at 5.96 µM; P78417; recombinant GSTO1, activity-based probe fluorescence polarization;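 active = inhibition above the campaign mean inhibition plus 3 SD, cut at about 35% in these data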;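 note: 0% = GSTO1-1 with DMSO and 100% = wells lacking GSTO1-1 enzyme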
# PP5 primary: PP5 (human) phosphatase inhibition; purified PP5c, OMFP substrate fluorescence; inhibition, % at 6.7 µM; 0.18% of 320,000 active;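 active = inhibition above the campaign's mean inhibition across all tested compounds plus 3 SD, cut at about 9.5% in these data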;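 note: 0% = DMSO only and 100% = 100 µM cantharidin control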
# * hit, by the source's call; . = no result shown.
SMILES,TDP2 absorb,PP1 counter,Apaf-1 inh,GSTO1 inh,PP5 primary
Cc1cc(N2C(=O)C(O)=C(C(=O)c3cc4ccccc4o3)C2c2cccs2)no1 (centres undefined),-3,19*,2,-10,3
CCCCC1=CC2=C(c3ccco3)C(=O)C(C)(OC(=O)c3ccc(OC)cc3)C(=O)C2=CN1Cc1ccc2c(c1)OCO2 (centres undefined),.,24*,8,10,2
CC(=O)NN1C(=O)c2ccc3c4c(ccc(c24)C1=O)C(=O)N(NC(C)=O)C3=O,16,-6,22,37*,3
COc1cc(C(c2c(C)[nH][nH]c2=O)c2c(C)[nH][nH]c2=O)ccc1OS(=O)(=O)c1ccc(C)cc1,-2,2,36,-11,3
Brc1ccc(C=Nc2ccc(Nc3ccccc3)cc2)s1,.,5,.,37*,0
COc1ccc(NC(=O)CN(C)C(=O)c2cc(-c3ccco3)nc3ccccc23)cc1,2,5,15,37*,1
Cc1ccc(C(=O)N(CCc2ccccc2)Cc2ccccc2)cc1S(=O)(=O)N1CCOCC1,0,.,.,.,.
CCOC(=O)C1=C(O)c2ccccc2C(=O)/C1=C\c1ccc(CC)cc1,.,1,.,31,2
O=c1[nH][nH]c(-c2ccccc2O)c1C(C[N+](=O)[O-])c1ccccc1 (centres undefined),10,-3,7,29,1
CSc1nsc(/C=C/Nc2ccc(O)cc2C)c1C#N,-9,2,7,69*,4
CC(C)c1ccc(NC(=S)Nc2cccc3ccccc23)cc1,8,1,84*,-1,4
Cc1ccc(-c2nc3c(Cl)cc(Cl)cc3c(=O)n2O)cc1,2,17*,17,0,1
Nc1nonc1-n1nnc(C(=O)N/N=C/c2cc(Br)ccc2O)c1CNc1ccccc1,-11,17*,18,-16,3
CC(c1ccccc1)N1C(=O)/C(=C/c2ccncc2)SC1=S (centres undefined),-13,17*,9,-3,4
COc1cc2c(cc1NC(=O)CSc1nnc(-c3cccnc3)n1-c1ccc(Br)cc1)oc1ccccc12,6,.,.,.,.
COc1ccc(NC(=S)N2CCN(c3ccc4c(c3)C3CCN(C(=O)OCc5ccccc5)C4C3)CC2)c(OC)c1 (centres undefined),2,.,.,.,.
Fc1ccc(NC(=S)Nc2cccc3ccccc23)cc1F,-4,-3,81*,8,1
CCC(=O)Nc1cc(C(=O)O)ccc1Sc1ccccc1,5,17*,1,0,-2
CCOC(=O)c1c(NC(=O)c2ccc(C)cc2)sc2c1CC(C)(C)NC2(C)C,.,0,54*,6,3
O=S(=O)(Nc1cccc(-c2ccc(N3CCCCCC3)nn2)c1)c1ccccc1Cl,6,17*,16,0,7
N#Cc1cccc(C(=O)N2CCC(Oc3cccnc3)CC2)c1,7,.,.,.,.
CC(COc1cccc(OC(F)(F)F)c1)CN1CCC(C(O)(c2ccccc2)c2ccccc2)CC1 (centres undefined),-13,.,.,.,.
CCCCNC(=S)Nc1cccc(S(=O)(=O)NC2=NCCC2)c1,10,16*,3,5,-1
Cc1nnc(NC(=O)CSc2ccc([N+](=O)[O-])cn2)s1,13,-2,-1,37*,-1
CCc1ccccc1OCC(=O)OCC(=O)Nc1cc(C)on1,-7,17*,-2,.,-1
SMILES,TDP2 absorb,PP1 counter,Apaf-1 inh,GSTO1 inh,PP5 primary
CC(=O)OCCCNc1cc(Sc2ccc(C)cc2)c2nonc2c1[N+](=O)[O-],-5,6,19,6,0
CCNc1ccc(Br)cc(C(=O)/C=C/c2ccc3c(c2)OCO3)c1=O,1,4,33,53*,0
CCCCc1nnn2c1C1c3cc(-c4cccnc4)ccc3CCN1C(=O)C2 (centres undefined),-7,.,.,.,.
CN1c2ccccc2C(C)(C)[C@]12C=Cc1cc(O)ccc1O2,4,-1,19,2,4
CCCCCCCCN1C(=O)[C@@H](CC(=O)NCC2CCCCC2)C[C@@]2(C(=O)OC)C1=C[C@H](C(C)C)O[C@@H]2C1CC1,-8,.,.,.,.
Cc1ccc2nc(-c3cccc(-c4cccc(Cl)c4)c3)c(NCc3ccccc3)n2c1,-3,16*,21,-1,5
O=C(Cn1cnc2ccccc2c1=O)Nc1nc2ccccc2s1,3,2,2,-3,2
COc1cccc(/C=C/C(=O)OCC(=O)NCCNC(=O)COC(=O)/C=C/c2cccc(OC)c2)c1,1,2,6,.,2
O=c1cc(-c2ccccc2)[nH]n1-c1nc2ccccc2[nH]1,6,17*,22,-9,0
